Scp1 inh: inhibitors of human Scp-1 phosphatase; Q9GZU7; Recombinant Scp1, phosphopeptide, malachite green phosphate absorbance; inhibition, % at 20 µM; 340,000 tested, 0.88% active; AID 493091;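 active = inhibition above about 50% at 20 µM, limit read from the data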
Target sequence (Q9GZU7 76-261 limits assumed): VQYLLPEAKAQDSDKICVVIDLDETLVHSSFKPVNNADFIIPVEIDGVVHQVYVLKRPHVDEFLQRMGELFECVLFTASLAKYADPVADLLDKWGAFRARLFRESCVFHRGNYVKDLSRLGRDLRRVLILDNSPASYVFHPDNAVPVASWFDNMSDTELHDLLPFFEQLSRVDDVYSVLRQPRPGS
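assay system = SCP-1 phosphatase catalytic domain, residues 76-261 | buffer or medium = 50 mM Tris acetate pH 5.5, 0.005% Tween-20, 10 mM MgCl2 | incubation = enzyme reaction 45 min at room temperature, colour 5 min, stabilisation 30 min | signal = Phosphate-binding colour reagent, absorbance read at 630 nm | measure = % inhibition at 20 µM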
LMPTP block: blocks human LMPTP phosphatase; 360,000 tested, 0.22% active; AID 651560; inhibition, % at 20 µM; recombinant LMPTP-A, OMFP fluorogenic substrate, fluorescence intensity; P24666;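 active = compounds that cut the enzyme signal by at least half of the control window in the single-dose screen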
Target sequence (P24666 whole entry, looked up): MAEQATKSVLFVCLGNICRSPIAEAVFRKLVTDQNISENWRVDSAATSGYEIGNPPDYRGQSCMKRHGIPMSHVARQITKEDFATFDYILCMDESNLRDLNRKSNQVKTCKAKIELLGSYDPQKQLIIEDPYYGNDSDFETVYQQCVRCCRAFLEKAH
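Assay system: LMPTP-A, protein tyrosine phosphatase of low molecular weight / Medium: pH 6.0 Bis-Tris buffer with DTT and Triton X-100 / Schedule: 50 min enzyme reaction at room temperature, protected from light / Measured by: endpoint fluorescence intensity from OMFP dephosphorylation / Read-out basis: % inhibition relative to no-enzyme and uninhibited control wells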
STEP inh: STEP (human) phosphatase inhibition | P54829 | recombinant STEP, OMFP fluorogenic substrate, fluorescence | inhibition, % at 20 µM | 360,000 tested, 0.25% active | AID 588621;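 active = inhibition at 20 µM, scaled per plate between control wells, above about 37%, limit read from the data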
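medium = Bis-Tris buffer pH 6.0, 2.5 mM DTT, 0.005% Tween 20 | test system = STEP (striatal-enriched tyrosine phosphatase) enzyme, cell-free | measure = normalized % inhibition | compound dosing = 20 µM, 1% DMSO | also added = 25 µM OMFP | schedule = reaction 20 min, ambient temperature | measured by = fluorescence read at 480 nm ex / 540 nm em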
SUMO1 PPI mod: alters human SUMO1 binding to SIM partners; P63165; SUMO1 binding to a labelled peptide, TR-FRET, 1 h; inhibition, % at 20 µM; 360,000 tested, 0.33% active; in the data active = inhibition above about 37%
Target sequence (P63165 whole entry, looked up): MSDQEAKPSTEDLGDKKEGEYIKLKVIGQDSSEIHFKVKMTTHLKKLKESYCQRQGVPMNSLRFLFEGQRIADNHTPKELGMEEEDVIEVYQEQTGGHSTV
FAS-TE inh: inhibitors of human fatty acid synthase thioesterase domain | recombinant FAS-TE, OMFH fluorogenic substrate, fluorescence endpoint | 360,000 tested, 0.67% active | inhibition, % at 15 µM | P49327;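 active = compounds whose normalised, plate-corrected inhibition of enzyme fluorescence in the single-dose primary screen is 50% or more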
Each line names hits and unclear results; the compound was inactive in the other large screens. The list is not random: actives were taken first. Their share in the collection is about 1.9%.

CCOC(=O)C1=CCN(S(=O)(=O)c2ccc(C)cc2)C1c1cccc(Cl)c1 (configuration not stated)	none (no result: Scp1 inh)
O=C(Cn1c2ccccc2c(=O)c2ccccc21)N/N=C/c1ccc(N2CCCC2)c([N+](=O)[O-])c1	none
Nc1c(/C=C2/C=CC(=O)C(O)=C2)c(=O)nc2sc(CC(=O)N3CCCCC3)nn12	Scp1 inh 72, LMPTP block 65, SUMO1 PPI mod 45
COc1cccc(C(=O)N2CCC[C@@H]2C(=O)N2CCC[C@H]2C(=O)NCc2ccncc2)c1	none (no result: Scp1 inh, STEP inh)
COc1ccc(C(=O)Nc2ccccc2N2CCCC2)cc1	none
CCOc1cc(/C=C(\C#N)C(=O)Nc2cccc(C(=O)O)c2)ccc1OCc1ccc(Br)cc1	STEP inh 95.9, SUMO1 PPI mod 82.0
COc1ccccc1C(=O)N/N=C(\C)c1ccc(NC(=O)Cc2ccccc2)cc1	SUMO1 PPI mod 44
COC1=CC(=O)OC(c2ccccc2C(F)(F)F)C1 (configuration not stated)	none (no result: Scp1 inh, STEP inh, FAS-TE inh)
O=C(NC1CC1)c1cc(-c2ccco2)nc2ccccc12	Scp1 inh 80, LMPTP block 51, SUMO1 PPI mod 40
COc1cccc(NC(=O)CN(C)C(=O)c2oc3c(ccc4ccccc43)c2C)c1	none
O=C1NN(c2ccc(Cl)c(Cl)c2)C(=O)/C1=C/c1ccc(-c2ccccc2C(=O)O)o1	none
Cc1ccc(S(=O)(=O)NCC(=O)OCC(=O)NCc2ccc(F)cc2)cc1	none
c1ccc(-c2nc(NCc3cccnc3)c3ccccc3n2)cc1	LMPTP block 58
O=C(NCc1ccccc1Cl)c1csc([C@@H]2C[C@H](O)[C@@H](CO)O2)n1	none (no result: Scp1 inh)
c1ccc(CNc2nc(NCCc3ccncc3)c3sccc3n2)cc1	LMPTP block 87 (no result: Scp1 inh)
Oc1ccc(Cl)c(CN2CCN(c3ncc(Cc4ccccc4)cn3)CC2)c1	none (no result: Scp1 inh, STEP inh, FAS-TE inh)
O=C(Nc1ccc(C(F)(F)F)cc1)C1=NN(C2CCS(=O)(=O)C2)C(=O)CC1 (configuration not stated)	none
COc1ccc(/C=N/NC(=O)CCn2cnc(-c3ccccc3)c2-c2ccccc2)cc1	STEP inh 118
O=C(O)c1ccccc1NS(=O)(=O)c1ccc(N/N=C/c2cccc(O)c2O)c([N+](=O)[O-])c1	Scp1 inh 88, LMPTP block 69
Cc1ccc2c(c1)C(=O)N1[C@H]3c4ccccc4OC[C@@H]3[C@H](c3ccccc3)[C@]1(C)C(=O)N2	FAS-TE inh 71
Oc1ccc2ccccc2c1/C=N/Nc1ccccc1	STEP inh 52
Cc1ccc(C2=C(O)C(=O)C(c3ccc(C)cc3)=C(O)C2=O)cc1	none
CCCCC(CC)CN=C(N)NC(N)=NCCCCCCN=C(N)NC(N)=NCC(CC)CCCC (configuration not stated)	SUMO1 PPI mod 86
Cc1cc2[nH]c3c4ccccc4nc(C)c3c2cc1C	LMPTP block 55
COc1cc2c(cc1OC)C(=O)C(Br)CC2 (configuration not stated)	SUMO1 PPI mod 111 (no result: Scp1 inh)
COC(=O)Oc1nsnc1N1CCOCC1	Scp1 inh 69.5
Cc1ccc(-n2ncc3c(=O)[nH]c(SCC(=O)N4CCC(C)CC4)nc32)cc1C	SUMO1 PPI mod 41
N#C/C(C(=O)NCCc1ccccc1)=C1/N=C(NC(=O)c2cccs2)c2ccccc21	SUMO1 PPI mod 48
Cc1cc(C)c(S(=O)(=O)/N=C2/C=C(Sc3ncn[nH]3)C(=O)c3ccccc32)cc1C	SUMO1 PPI mod 92
CN(C)CCOCCOc1ccccc1-c1ccccc1	none
O=C(Nc1cccc(S(=O)(=O)N2CCCCCC2)c1)C1CC(=O)N(c2ccc3c(c2)OCCO3)C1 (configuration not stated)	none
O=C(Nc1cccc(F)c1)C1CCCN1S(=O)(=O)c1cccc2cccnc12 (configuration not stated)	none
CN(C)c1ccc(N=Nc2ccc(S(N)(=O)=O)cc2)cc1	LMPTP block 53, STEP inh 94
O=C(NCc1ccccc1)C(C1CC1)n1c(CSCCOc2ccccc2)nc2ccccc21 (configuration not stated)	none (no result: Scp1 inh, STEP inh, FAS-TE inh)
C/C(CC(=O)NCc1ccco1)=N\NC(=O)C(c1ccccc1)c1ccccc1	SUMO1 PPI mod 49.2
Oc1ccc(N=Cc2ccc(-c3cccs3)s2)cc1	SUMO1 PPI mod 68

High-throughput results (PubChem BioAssay)
